What was measured:
[1] = test system: A2780; assay: Potentiation of 10 uM cisplatin-induced toxicity in 5 uM cisplatin resistant human A2780 cells at 1 uM pretreated for 48 hrs followed by 5 uM cisplatin treatment by MTT assay; format: functional
[2] = test system: KYSE-510; assay: Potentiation of 8 uM cisplatin-induced toxicity in 0.5 uM cisplatin resistant human KYSE-510 cells at 0.25 uM pretreated for 48 hrs followed by 0.5 uM cisplatin treatment by MTT assay; format: functional
[3] = target: T1, Histone deacetylase 11 (Homo sapiens, UniProt Q96DB2); assay: Inhibition of human HDAC11 by fluorescence assay
T1 sequence (Q96DB2 whole entry): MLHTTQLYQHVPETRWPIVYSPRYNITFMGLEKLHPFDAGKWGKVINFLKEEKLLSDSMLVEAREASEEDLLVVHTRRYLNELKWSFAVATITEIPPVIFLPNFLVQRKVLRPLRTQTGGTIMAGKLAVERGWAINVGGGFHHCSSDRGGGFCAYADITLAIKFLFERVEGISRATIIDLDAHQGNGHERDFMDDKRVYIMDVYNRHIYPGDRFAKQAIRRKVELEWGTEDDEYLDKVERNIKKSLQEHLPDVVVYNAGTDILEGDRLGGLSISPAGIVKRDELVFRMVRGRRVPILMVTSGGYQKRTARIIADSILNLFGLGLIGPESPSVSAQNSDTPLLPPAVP

[4] = test system: CAL-27; assay: Potentiation of 5 uM cisplatin-induced toxicity in 1 uM cisplatin resistant human CAL27 cells at 0.25 uM pretreated for 48 hrs followed by 1 uM cisplatin treatment by MTT assay; format: functional
[5] = test system: A2780; assay: Potentiation of 10 uM cisplatin-induced toxicity in 5 uM cisplatin resistant human A2780 cells at 1.5 uM pretreated for 48 hrs followed by 5 uM cisplatin treatment by MTT assay; format: functional
[6] = test system: KYSE-510; assay: Potentiation of cisplatin-induced toxicity in cisplatin resistant human KYSE-510 cells at 1 uM pretreated for 48 hrs followed by cisplatin treatment by MTT assay; format: functional
Method in brief: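 Resistant sublines pretreated 48 h with 1 μM HDAC inhibitor, then cisplatin over a concentration range for 72 h; MTT viability read at 544/690 nm. Cisplatin IC50 from four-parameter logistic fit of pooled data (≥3 experiments, triplicate); shift factor = IC50 of cisplatin alone divided by IC50 of the combination.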

[7] = target: Histone deacetylase; assay: Inhibition of HDAC in cisplatin resistant human MDA-MB-231 cells after 18 hrs by fluorescence assay; format: cell-based
[8] = test system: A2780; assay: Potentiation of 8 uM cisplatin-induced toxicity in 5 uM cisplatin resistant human A2780 cells at 0.5 uM pretreated for 48 hrs followed by 5 uM cisplatin treatment by MTT assay; format: functional
[9] = test system: KYSE-510; assay: Potentiation of 8 uM cisplatin-induced toxicity in 0.5 uM cisplatin resistant human KYSE-510 cells at 1 uM pretreated for 48 hrs followed by 0.5 uM cisplatin treatment by MTT assay; format: functional
[10] = test system: MDA-MB-231; assay: Potentiation of 25 uM cisplatin-induced toxicity in 1 uM cisplatin resistant human MDA-MB-231 cells at 0.5 uM pretreated for 48 hrs followed by 1 uM cisplatin treatment by MTT assay; format: functional
[11] = test system: A2780; assay: Potentiation of 10 uM cisplatin-induced toxicity in 5 uM cisplatin resistant human A2780 cells at 0.5 uM pretreated for 48 hrs followed by 5 uM cisplatin treatment by MTT assay; format: functional
[12] = test system: MDA-MB-231; assay: Cytotoxicity against cisplatin resistant human MDA-MB-231 cells after 72 hrs by MTT assay; format: functional, cell-based; settings: MDA-MB-231, 72 h
[13] = test system: KYSE-510; assay: Potentiation of 0.75 uM cisplatin-induced toxicity in 0.5 uM cisplatin resistant human KYSE-510 cells at 0.5 uM pretreated for 48 hrs followed by 0.5 uM cisplatin treatment by MTT assay; format: functional
Method in brief: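 Cisplatin-resistant Kyse510 CisR (derived by weekly cycles of cisplatin over 24−30 weeks), grown in RPMI 1640 with 10% FCS at 37 °C, 5% CO₂. Test agent added 48 h before cisplatin, then 72 h further incubation. Viability by MTT (read at 544/690 nm) relative to untreated control wells. Combination index by Chou−Talalay method. Mean of three experiments.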

[14] = test system: MDA-MB-231; assay: Potentiation of 5 uM cisplatin-induced toxicity in 1 uM cisplatin resistant human MDA-MB-231 cells at 0.25 uM pretreated for 48 hrs followed by 1 uM cisplatin treatment by MTT assay; format: functional
[15] = test system: KYSE-510; assay: Cytotoxicity against cisplatin resistant human KYSE-510 cells after 72 hrs by MTT assay; format: functional, cell-based; settings: KYSE-510, 72 h
[16] = target: T2, Histone deacetylase 8 (Homo sapiens, UniProt Q9BY41); assay: Inhibition of human HDAC8 by fluorescence assay
T2 sequence (Q9BY41 whole entry): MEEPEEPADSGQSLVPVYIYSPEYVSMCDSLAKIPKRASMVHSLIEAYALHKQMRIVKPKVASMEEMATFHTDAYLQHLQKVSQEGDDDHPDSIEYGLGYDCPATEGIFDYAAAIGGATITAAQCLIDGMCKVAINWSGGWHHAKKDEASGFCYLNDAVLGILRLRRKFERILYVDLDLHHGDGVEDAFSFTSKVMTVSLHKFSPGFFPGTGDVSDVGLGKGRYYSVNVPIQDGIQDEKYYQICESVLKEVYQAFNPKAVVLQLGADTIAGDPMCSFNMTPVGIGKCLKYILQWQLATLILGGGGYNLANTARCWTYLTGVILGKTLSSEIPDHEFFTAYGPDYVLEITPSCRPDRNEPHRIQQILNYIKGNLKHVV

[17] = test system: MDA-MB-231; assay: Potentiation of 10 uM cisplatin-induced toxicity in 1 uM cisplatin resistant human MDA-MB-231 cells at 0.5 uM pretreated for 48 hrs followed by 1 uM cisplatin treatment by MTT assay; format: functional
[18] = target: Histone deacetylase 2 (Homo sapiens, UniProt Q92769); assay: Inhibition of human HDAC2 by fluorescence assay
Histone deacetylase 2, sequence (Q92769 whole entry): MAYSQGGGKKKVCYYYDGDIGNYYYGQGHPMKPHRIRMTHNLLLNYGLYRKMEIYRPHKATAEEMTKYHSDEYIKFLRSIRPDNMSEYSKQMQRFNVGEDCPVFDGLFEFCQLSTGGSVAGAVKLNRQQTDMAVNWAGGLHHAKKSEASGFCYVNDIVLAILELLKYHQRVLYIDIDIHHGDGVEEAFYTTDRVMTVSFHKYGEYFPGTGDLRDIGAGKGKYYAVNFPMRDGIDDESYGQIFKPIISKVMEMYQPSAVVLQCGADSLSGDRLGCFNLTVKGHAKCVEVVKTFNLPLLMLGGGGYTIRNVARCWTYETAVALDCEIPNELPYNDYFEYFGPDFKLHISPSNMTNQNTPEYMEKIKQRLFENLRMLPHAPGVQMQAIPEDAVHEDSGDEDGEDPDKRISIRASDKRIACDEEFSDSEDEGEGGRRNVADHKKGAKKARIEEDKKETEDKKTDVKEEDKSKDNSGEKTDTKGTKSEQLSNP

[19] = test system: A2780; assay: Potentiation of 8 uM cisplatin-induced toxicity in 5 uM cisplatin resistant human A2780 cells at 1.5 uM pretreated for 48 hrs followed by 5 uM cisplatin treatment by MTT assay; format: functional
[20] = test system: CAL-27; assay: Cytotoxicity against cisplatin resistant human CAL27 cells after 72 hrs by MTT assay; format: functional, cell-based; settings: CAL-27, 72 h
[21] = test system: CAL-27; assay: Potentiation of 10 uM cisplatin-induced toxicity in 1 uM cisplatin resistant human CAL27 cells at 1 uM pretreated for 48 hrs followed by 1 uM cisplatin treatment by MTT assay; format: functional
[22] = test system: CAL-27; assay: Potentiation of 2.5 uM cisplatin-induced toxicity in 1 uM cisplatin resistant human CAL27 cells at 1 uM pretreated for 48 hrs followed by 1 uM cisplatin treatment by MTT assay; format: functional

IC50 [3]: 852 nM | IC50 [7]: 410 nM | IC50 [16]: 1280 nM | IC50 [18]: 881 nM
Compound: Cc1cc(C)cc(C(=O)NOCCCCCC(=O)NO)c1
Activity [1]: Dose-dependent effect | fractional inhibitory concentration index (FICI) [1]: 0.61 | Activity [2]: Dose-dependent effect | fractional inhibitory concentration index (FICI) [2]: 0.18 | Activity [4]: Dose-dependent effect | Activity [5]: Dose-dependent effect | fractional inhibitory concentration index (FICI) [5]: 0.68 | Activity [6]: Dose-dependent effect | fold change (FC) [6]: 18.8 | Activity [8]: Dose-dependent effect | fractional inhibitory concentration index (FICI) [8]: 0.66 | Activity [9]: Dose-dependent effect | fractional inhibitory concentration index (FICI) [9]: 0.18 | Activity [10]: Dose-dependent effect | fractional inhibitory concentration index (FICI) [10]: 0.79 | Activity [11]: Dose-dependent effect | fractional inhibitory concentration index (FICI) [11]: 0.69 | IC50 [12]: 1680 nM | Activity [13]: Dose-dependent effect | fractional inhibitory concentration index (FICI) [13]: 0.07 | Activity [14]: Dose-dependent effect | fractional inhibitory concentration index (FICI) [14]: <0.2 | IC50 [15]: 2480 nM | Activity [17]: Dose-dependent effect | Activity [19]: Dose-dependent effect | fractional inhibitory concentration index (FICI) [19]: 0.74 | IC50 [20]: 1810 nM | Activity [21]: Dose-dependent effect | fractional inhibitory concentration index (FICI) [21]: 0.24 | Activity [22]: Dose-dependent effect | fractional inhibitory concentration index (FICI) [22]: 0.38

From ChEMBL document CHEMBL2311425, “Histone deacetylase (HDAC) inhibitors with a novel connecting unit linker region reveal a selectivity profile for HDAC4 and HDAC5 with improved activity against chemoresistant cancer cells” (J Med Chem, 2013)
